Tests used:
Staphylococcus aureus [1] = test: Antibacterial activity against methicillin-resistant Staphylococcus aureus SR3637 infected in JCL/ICR mouse systemic infection model assessed as mortality administered as iv measured over 7 days; format: functional; conditions: 168 h
Method in brief: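 Lethal systemic infection model in mice; test agents were given intravenously.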

Staphylococcus aureus [2] = test: Antibacterial activity against methicillin-resistant Staphylococcus aureus SR3637 assessed as growth inhibition by broth microdilution method; format: functional
Haemophilus influenzae [3] = test: Potency index, ratio of linezolid MIC to compound MIC for Haemophilus influenzae SR27914 clinical isolate; format: functional
Streptococcus pneumoniae [4] = test: Potency index, ratio of linezolid MIC to compound MIC for Streptococcus pneumoniae SR26207 clinical isolate; format: functional
Moraxella catarrhalis [5] = test: Potency index, ratio of linezolid MIC to compound MIC for Moraxella catarrhalis SR26840 clinical isolate; format: functional
Enterococcus faecium [6] = test: Potency index, ratio of linezolid MIC to compound MIC for Enterococcus faecium SR7940 clinical isolate; format: functional
Enterococcus faecalis [7] = test: Potency index, ratio of linezolid MIC to compound MIC for Enterococcus faecalis SR1004 clinical isolate; format: functional
Staphylococcus aureus [8] = test: Potency index, ratio of linezolid MIC to compound MIC for Staphylococcus aureus Smith; format: functional
Staphylococcus aureus [9] = test: Potency index, ratio of linezolid MIC to compound MIC for Staphylococcus aureus SR20549 clinical isolate; format: functional
Haemophilus influenzae [10] = test: Antibacterial activity against Haemophilus influenzae SR27914 clinical isolate assessed as growth inhibition by broth microdilution method; format: functional
Streptococcus pneumoniae [11] = test: Antibacterial activity against Streptococcus pneumoniae SR26207 clinical isolate assessed as growth inhibition by broth microdilution method; format: functional
Staphylococcus aureus [12] = test: Antibacterial activity against linezolid-resistant Staphylococcus aureus NRS271 assessed as growth inhibition by broth microdilution method; format: functional
Enterococcus faecalis [13] = test: Antibacterial activity against Enterococcus faecalis SR1004 clinical isolate assessed as growth inhibition by broth microdilution method; format: functional
Staphylococcus aureus [14] = test: Antibacterial activity against Staphylococcus aureus SR20549 clinical isolate assessed as growth inhibition by broth microdilution method; format: functional
Staphylococcus aureus [15] = test: Antibacterial activity against Staphylococcus aureus Smith assessed as growth inhibition by broth microdilution method; format: functional
Moraxella catarrhalis [16] = test: Antibacterial activity against Moraxella catarrhalis SR26840 clinical isolate assessed as growth inhibition by broth microdilution method; format: functional
Enterococcus faecium [17] = test: Antibacterial activity against Enterococcus faecium SR7940 clinical isolate assessed as growth inhibition by broth microdilution method; format: functional
MAO-B = biological target: T1, MAO-B (Rattus norvegicus, UniProt P19643); test: Inhibition of MAO-B in rat forebrain using [14C]PEA as substrate at 30 uM incubated for 20 mins prior to substrate addition measured after 10 mins by liquid scintillation counting analysis; format: tissue-based; conditions: probe [14C]PEA
T1 sequence (P19643 whole entry): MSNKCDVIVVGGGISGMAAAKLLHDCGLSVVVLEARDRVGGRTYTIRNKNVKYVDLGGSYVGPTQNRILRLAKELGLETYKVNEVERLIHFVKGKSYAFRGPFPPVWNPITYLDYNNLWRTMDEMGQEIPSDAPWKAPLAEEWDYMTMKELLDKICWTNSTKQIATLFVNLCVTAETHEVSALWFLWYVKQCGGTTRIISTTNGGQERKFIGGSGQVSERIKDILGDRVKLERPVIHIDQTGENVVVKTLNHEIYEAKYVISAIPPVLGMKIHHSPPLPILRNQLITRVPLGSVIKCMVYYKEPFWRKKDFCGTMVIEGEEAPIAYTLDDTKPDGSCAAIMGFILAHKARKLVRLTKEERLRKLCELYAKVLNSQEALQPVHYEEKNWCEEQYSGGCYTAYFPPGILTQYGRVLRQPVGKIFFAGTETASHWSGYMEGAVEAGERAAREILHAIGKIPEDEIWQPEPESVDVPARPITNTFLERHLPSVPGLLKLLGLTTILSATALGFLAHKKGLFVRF

MAO-A = biological target: T2, MAO-A (Rattus norvegicus, UniProt P21396); test: Inhibition of MAO-A in rat forebrain using [14C]5-HT as substrate at 30 uM incubated for 20 mins prior to substrate addition measured after 5 mins by liquid scintillation counting analysis; format: tissue-based; conditions: probe [14C]5-HT
T2 sequence (P21396 whole entry): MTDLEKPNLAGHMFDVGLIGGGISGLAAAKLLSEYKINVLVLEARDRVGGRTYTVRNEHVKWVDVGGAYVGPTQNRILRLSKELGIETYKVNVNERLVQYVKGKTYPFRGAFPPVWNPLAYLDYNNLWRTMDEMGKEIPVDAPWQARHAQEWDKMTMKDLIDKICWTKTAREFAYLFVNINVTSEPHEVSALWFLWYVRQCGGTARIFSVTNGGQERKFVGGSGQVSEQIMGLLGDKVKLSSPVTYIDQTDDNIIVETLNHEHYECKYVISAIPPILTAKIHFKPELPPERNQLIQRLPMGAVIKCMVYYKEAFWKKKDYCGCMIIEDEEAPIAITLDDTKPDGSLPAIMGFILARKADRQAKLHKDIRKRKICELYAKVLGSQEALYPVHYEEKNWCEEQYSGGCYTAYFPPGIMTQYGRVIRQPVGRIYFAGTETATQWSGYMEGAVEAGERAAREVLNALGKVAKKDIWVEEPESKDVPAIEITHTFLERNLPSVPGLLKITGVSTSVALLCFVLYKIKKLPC

Cytochrome P450 3A4 = Cytochrome P450 3A4 (Homo sapiens, UniProt P08684); test: Inhibition of CYP3A4 in human liver microsomes assessed as terfenadine hydroxylation after 20 mins by LC/MS/MS analysis; format: ADME, Microsome
Cytochrome P450 2D6 = Cytochrome P450 2D6 (Homo sapiens, UniProt P10635); test: Inhibition of CYP2D6 in human liver microsomes assessed as dextromethorphan O-demethylation after 20 mins by LC/MS/MS analysis; format: ADME, Microsome
Cytochrome P450 2C9 = Cytochrome P450 2C9 (Homo sapiens, UniProt P11712); test: Inhibition of CYP2C9 in human liver microsomes assessed as tolbutamide hydroxylation after 20 mins by LC/MS/MS analysis; format: ADME, Microsome
Cytochrome P450 1A2 = biological target: T3, Cytochrome P450 1A2 (Homo sapiens, UniProt P05177); test: Inhibition of CYP1A2 in human liver microsomes assessed as ethoxyresorufin O-deethylation after 20 mins by fluorescence plate reader analysis; format: ADME, Microsome
T3 sequence (P05177 whole entry): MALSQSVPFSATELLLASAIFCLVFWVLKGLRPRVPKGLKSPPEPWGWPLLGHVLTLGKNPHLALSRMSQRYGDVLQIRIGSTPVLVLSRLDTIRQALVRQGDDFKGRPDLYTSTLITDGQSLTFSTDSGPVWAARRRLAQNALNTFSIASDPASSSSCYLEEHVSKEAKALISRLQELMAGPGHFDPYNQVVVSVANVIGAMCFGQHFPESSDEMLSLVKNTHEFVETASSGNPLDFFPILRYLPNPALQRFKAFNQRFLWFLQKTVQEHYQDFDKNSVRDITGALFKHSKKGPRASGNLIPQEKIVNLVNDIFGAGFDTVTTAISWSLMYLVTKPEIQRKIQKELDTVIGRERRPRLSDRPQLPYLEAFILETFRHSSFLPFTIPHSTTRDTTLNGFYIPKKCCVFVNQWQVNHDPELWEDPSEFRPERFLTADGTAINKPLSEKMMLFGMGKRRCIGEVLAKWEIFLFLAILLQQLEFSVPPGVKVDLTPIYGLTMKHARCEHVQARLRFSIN

Chain of Cytochrome P450 2D6 (P10635 whole entry): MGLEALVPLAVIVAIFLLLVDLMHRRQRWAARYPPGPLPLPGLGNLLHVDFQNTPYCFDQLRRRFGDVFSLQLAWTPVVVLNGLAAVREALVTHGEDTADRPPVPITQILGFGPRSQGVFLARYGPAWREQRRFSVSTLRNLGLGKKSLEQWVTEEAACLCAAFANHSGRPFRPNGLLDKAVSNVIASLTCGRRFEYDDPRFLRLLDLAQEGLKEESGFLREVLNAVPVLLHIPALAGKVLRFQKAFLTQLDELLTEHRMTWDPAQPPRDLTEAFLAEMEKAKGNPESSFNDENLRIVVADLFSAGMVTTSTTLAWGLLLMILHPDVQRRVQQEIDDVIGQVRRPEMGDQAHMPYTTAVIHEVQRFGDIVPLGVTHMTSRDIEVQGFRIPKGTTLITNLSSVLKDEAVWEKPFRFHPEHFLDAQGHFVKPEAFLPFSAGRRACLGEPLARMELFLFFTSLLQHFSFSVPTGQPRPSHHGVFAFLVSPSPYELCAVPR
Chain of Cytochrome P450 3A4 (P08684 whole entry): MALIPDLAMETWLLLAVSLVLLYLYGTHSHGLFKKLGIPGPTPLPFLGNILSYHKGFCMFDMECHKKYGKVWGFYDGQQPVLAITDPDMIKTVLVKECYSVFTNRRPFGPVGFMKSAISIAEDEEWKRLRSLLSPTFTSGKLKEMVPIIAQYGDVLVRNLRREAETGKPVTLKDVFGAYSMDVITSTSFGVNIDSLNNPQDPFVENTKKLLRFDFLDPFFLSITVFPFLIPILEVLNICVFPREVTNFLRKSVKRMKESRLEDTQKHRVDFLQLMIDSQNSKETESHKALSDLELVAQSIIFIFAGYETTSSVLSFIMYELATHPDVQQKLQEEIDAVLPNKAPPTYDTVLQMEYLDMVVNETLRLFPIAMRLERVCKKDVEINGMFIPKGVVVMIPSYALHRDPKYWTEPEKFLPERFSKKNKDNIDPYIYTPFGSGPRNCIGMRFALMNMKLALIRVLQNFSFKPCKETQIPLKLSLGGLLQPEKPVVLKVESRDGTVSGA
Chain of Cytochrome P450 2C9 (P11712 whole entry): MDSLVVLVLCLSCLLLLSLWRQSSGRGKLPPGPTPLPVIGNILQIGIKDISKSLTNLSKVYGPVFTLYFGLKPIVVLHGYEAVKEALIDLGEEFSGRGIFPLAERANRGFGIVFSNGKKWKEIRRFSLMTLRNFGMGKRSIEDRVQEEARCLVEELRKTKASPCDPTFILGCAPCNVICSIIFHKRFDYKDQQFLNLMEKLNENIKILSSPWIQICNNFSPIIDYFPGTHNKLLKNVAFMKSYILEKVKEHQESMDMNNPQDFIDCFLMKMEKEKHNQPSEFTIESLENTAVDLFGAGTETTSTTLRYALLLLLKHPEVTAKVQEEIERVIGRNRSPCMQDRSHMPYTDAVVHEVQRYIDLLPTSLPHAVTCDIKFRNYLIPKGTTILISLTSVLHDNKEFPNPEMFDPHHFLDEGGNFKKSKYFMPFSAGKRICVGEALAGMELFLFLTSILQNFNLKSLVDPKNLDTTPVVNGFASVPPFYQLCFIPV

Structure (SMILES)	ED50 (Staphylococcus aureus [1]) [mg/kg]	MIC (Staphylococcus aureus [2]) [µg/mL]	Ratio (Haemophilus influenzae [3])	Ratio (Streptococcus pneumoniae [4])	Ratio (Moraxella catarrhalis [5])	Ratio (Enterococcus faecium [6])	Ratio (Enterococcus faecalis [7])	Ratio (Staphylococcus aureus [8])	Ratio (Staphylococcus aureus [9])	MIC (Haemophilus influenzae [10]) [µg/mL]	MIC (Streptococcus pneumoniae [11]) [µg/mL]	MIC (Staphylococcus aureus [12]) [µg/mL]	MIC (Enterococcus faecalis [13]) [µg/mL]	MIC (Staphylococcus aureus [14]) [µg/mL]	MIC (Staphylococcus aureus [15]) [µg/mL]	MIC (Moraxella catarrhalis [16]) [µg/mL]	MIC (Enterococcus faecium [17]) [µg/mL]	also measured
O=CN1CCN(c2c(F)cc(N3C[C@H](Cn4ccnn4)OC3=O)cc2F)CCN1	2.5	0.25	4	4	4	4	4	4	4	8	≤ 0.063	16	1	0.25	1	8	1	
CC(=O)NC[C@H]1CN(c2ccc(-c3ccc(N4CCNOCC4)nc3)c(F)c2)C(=O)O1			2	2	2	2	2	2	2	16	0.125	8	1	1	2	16	1	
O=C1O[C@@H](Cn2ccnn2)CN1c1ccc(-c2ccc(N3CCNOCC3)nc2)c(F)c1			2	2	2	2	2	2	2	32	0.25	8	2	1	2	8	1	
CNC(=O)N1CCN(c2ccc(N3C[C@H](CNC(=S)OC)OC3=O)cc2F)CCN1	0.86	0.5								16	0.25	8	0.5	0.25	0.5	2	0.25	inhibition at 10 min, 30 µM (MAO-B): 3.1%; inhibition at 5 min, 30 µM (MAO-A): 3.4%; IC50 (Cytochrome P450 3A4): > 20 µM; IC50 (Cytochrome P450 2D6): > 20 µM; IC50 (Cytochrome P450 2C9): > 20 µM; IC50 (Cytochrome P450 1A2): > 20 µM
CC(=S)NC[C@H]1CN(c2ccc(N3CCNN(C(N)=O)CC3)c(F)c2)C(=O)O1			4	4	4	4	4	4	4	4	0.063	8	0.5	0.25	0.25	4	0.5	
CC(=S)NC[C@H]1CN(c2cc(F)c(N3CCNN(C(N)=O)CC3)c(F)c2)C(=O)O1			4	4	4	4	4	4	4	4	0.063	4	0.25	0.125	0.25	1	0.25	
COC(=S)NC[C@H]1CN(c2ccc(N3CCNN(C(N)=O)CC3)c(F)c2)C(=O)O1			4	4	4	4	4	4	4	4	≤ 0.063	4	0.25	0.25	0.25	2	0.125	
COC(=S)NC[C@H]1CN(c2cc(F)c(N3CCNN(C(N)=O)CC3)c(F)c2)C(=O)O1	1.23	0.25	4	4	4	4	4	4	4	16	≤ 0.063	2	0.5	0.25	0.25	0.5	0.125	
COC(=S)NC[C@H]1CN(c2cc(F)c(N3CCON(C(N)=O)CC3)c(F)c2)C(=O)O1			4	4	4	4	4	4	4	8	≤ 0.063	2	0.25	0.25	0.25	1	0.125	
COC(=S)NC[C@H]1CN(c2ccc(N3CCNN(C=O)CC3)c(F)c2)C(=O)O1	2.95	0.25	4	4	4	4	4	4	4	4	0.063	4	0.25	0.25	0.25	2	0.25	
O=CN1CCN(c2c(F)cc(N3C[C@H](CNc4ccon4)OC3=O)cc2F)CCN1			4	4	4	4	4	4	4	16	0.25	16	1	0.5	1	8	1	
CC(=O)NC[C@H]1CN(c2ccc(N3CCOCC3)c(F)c2)C(=O)O1 [LINEZOLID]										16		32				8	2	inhibition (INH) (Cytochrome P450 3A4; human, microsomes, 20 min): Active; inhibition (INH) (Cytochrome P450 2D6; human, microsomes, 20 min): Active; inhibition (INH) (Cytochrome P450 2C9; human, microsomes, 20 min): Active; inhibition (INH) (Cytochrome P450 1A2; human, microsomes, 20 min): Active

Reference: ChEMBL document CHEMBL2434863, “Synthesis and in vitro/in vivo antibacterial activity of oxazolidinones having thiocarbamate at C-5 on the A-ring and an amide- or urea-substituted [1,2,5]triazepane or [1,2,5]oxadiazepane as the C-ring” (Eur J Med Chem, 2013)
